In ChEMBL document CHEMBL1140302, “Pyrrolo[1,5]benzoxa(thia)zepines as a new class of potent apoptotic agents. Biological studies and identification of an intracellular location of their drug target” (J Med Chem, 2005):

Experiments:
K562 = experiment: Percent apoptotic activity of compound in chronic myelogenous leukemia K562 cells at 10 uM for 16 h; assay type: functional, Homo sapiens
Method in brief: (§1)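 Seeded at 3 × 10⁵ cells/mL and given compound at 10 µM final from ethanol stock (vehicle 1% ethanol) for 16 h. Cytospin, RapiDiff staining, then ~300 cells counted by light microscopy (shrinkage, blebbing, nuclear condensation/fragmentation) for percent apoptosis.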

HL-60 = experiment: Percent apoptotic activity of compound in human acute myelocytic leukemia HL-60 cells at 10 uM for 16 h; assay type: functional; method in brief: as §1
NCI-H460 = experiment: In vitro cytotoxic activity of compound against human lung carcinoma (NCI-H460) cell lines by sulforhodamine B (SRB) assay; assay type: functional, cell-based
Method in brief: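 NCI-H460 seeded at 3 × 10³ cells/well, 24 h at 37 °C, then 24 h drug exposure at 10 decreasing concentrations (200–0.5 µM; drug in 10% DMSO in water; at least eight replicates each). PBS washes, 48 h recovery, TCA fixation, sulforhodamine B staining, bound dye read at 540 nm. IC50 (± SD) from sigmoidal curve fitting.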

HT-29 = experiment: In vitro cytotoxic activity of compound against human colon adenocarcinoma (HT-29) cell line by sulforhodamine B (SRB) assay; assay type: functional, cell-based
M109 = experiment: In vitro cytotoxic activity of compound against (M109) mouse lung carcinoma cells by sulforhodamine B (SRB) assay; assay type: functional, cell-based
[1] = In vitro cytotoxic activity of compound against (MesSa) human uterine sarcoma cells by sulforhodamine B (SRB) assay; assay type: functional, cell-based
Method in brief: (§2)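 Seeded at 1 × 10⁴ cells/well and grown 24 h at 37 °C; LoVo in Ham's F12, MesSa in McCoy's 5A, with 10% heat-inactivated FCS. Exposed 24 h to 10 decreasing concentrations (200–0.5 µM; dissolved in 10% DMSO in water; at least eight replicates each). Washed, 48 h recovery, TCA fixation, sulforhodamine B staining, OD 540 nm. IC50 (± SD) by sigmoidal curve fitting.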

Mus musculus [2] = experiment: Effect (30 mg/kg; i.p.) on hematology parameter of BALB/c mice as per the qdx8 schedule; assay type: functional
Method in brief: (§3)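 Male Balb/c mice (5-6 weeks old, about 20 g), five per group, dosed ip once daily for 8 consecutive days at 30 mg/kg. Vehicle: Cremophor EL 1:1 with ethanol, then diluted 1:4 in PBS, 10 mL/kg. Vehicle-only control group. Body weight recorded. 24 h after the last dose, retro-orbital blood was taken under CO2 into heparin. RBC, WBC and PLT counted on a cell analyzer. ANOVA and Student's t test.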

Mus musculus [3] = experiment: Effect (30 mg/kg; i.p.) on body weight of BALB/c mice according to the qdx8 schedule; initial weight=21.02 grams; assay type: functional; method in brief: as §3
LoVo = experiment: In vitro cytotoxic activity of compound against (LoVo) human colon adenocarcinoma cells by sulforhodamine B (SRB) assay; assay type: functional, cell-based; method in brief: as §2

## CCCCCC(=O)OC1=C(c2cccc3ccccc23)Oc2ccccc2[N+]2=C1CC=C2
K562
  Apoptotic Activity: 0%
HL-60
  Apoptotic Activity: 0%

## CN(C)C(=O)OC1=C(c2cccc3ccccc23)Sc2ccccc2[N+]2=C1CC=C2
K562
  Apoptotic Activity: 39%
HL-60
  Apoptotic Activity: 40%

## CN(C)C(=O)OC1=C(c2ccc3ccccc3c2)Oc2ccccc2[N+]2=C1CC=C2
K562
  Apoptotic Activity: 0%
HL-60
  Apoptotic Activity: 0%

## CCOC(=O)c1ccc2c(c1)OC(c1cccc3ccccc13)=C(OC(=O)N(C)C)C1=[N+]2C=CC1
K562
  Apoptotic Activity: 50%
HL-60
  Apoptotic Activity: 49%

## CC(=O)OC1=C(c2cccc3ccccc23)Sc2ccccc2[N+]2=C1CC=C2
K562
  Apoptotic Activity: 41%
HL-60
  Apoptotic Activity: 39%

## O=C(OC1=C(c2cccc3ccccc23)Sc2ccccc2[N+]2=C1CC=C2)c1ccncc1
K562
  Apoptotic Activity: 27%
HL-60
  Apoptotic Activity: 55%

## COc1ccc(C2=C(OC(=O)c3ccncc3)C3=[N+](C=CC3)c3ccccc3S2)cc1
K562
  Apoptotic Activity: 32%
HL-60
  Apoptotic Activity: 31%

## CCN(CC)C(=O)OC1=C(c2cccc3ccccc23)Sc2ccccc2[N+]2=C1CC=C2
K562
  Apoptotic Activity: 7%
HL-60
  Apoptotic Activity: 12%

## CC(=O)OC1=C(c2ccccc2)Oc2ccccc2[N+]2=C1CC=C2
K562
  Apoptotic Activity: 0%
HL-60
  Apoptotic Activity: 0%

## CN(C)C(=O)OC1=C(c2cccc3ccccc23)Oc2cc(C(=O)O)ccc2-n2cccc21
K562
  Apoptotic Activity: 0%
HL-60
  Apoptotic Activity: 0%

## COc1ccc(C2=C(OC(=O)N(C)C)C3=[N+](C=CC3)c3ccccc3S2)cc1
K562
  Apoptotic Activity: <10%
HL-60
  Apoptotic Activity: <10%

## CC(=O)OC1=C(c2cccc3ccccc23)Oc2ccccc2[N+]2=C1CC=C2
K562
  Apoptotic Activity: 43%
HL-60
  Apoptotic Activity: 42%

## CN(C)C(=O)OC1=C(c2cccc3ccccc23)Oc2ccccc2[N+]2=C1CC=C2
K562
  Apoptotic Activity: 48%
HL-60
  Apoptotic Activity: 44%
NCI-H460
  IC50: 1700 nM
HT-29
  IC50: 1900 nM
M109
  IC50: 1800 nM
[1]
  IC50: 7100 nM
Mus musculus [2]
  PLT: 354 10E3/mm3
  RBC: 9.45 10E6/mm3
  WBC: 7.03 10^3/mm³
Mus musculus [3]
  Weight: 20.8 g
LoVo
  IC50: 9200 nM

## CCCCC(=O)OC1=C(c2cccc3ccccc23)Oc2ccccc2[N+]2=C1CC=C2
K562
  Apoptotic Activity: 0%
HL-60
  Apoptotic Activity: 0%
